Results on four compounds are retold here after ChEMBL document CHEMBL2424622, “Development of amino-pyrimidine inhibitors of c-Jun N-terminal kinase (JNK): kinase profiling guided optimization of a 1,2,3-benzotriazole lead” (Bioorg Med Chem Lett, 2013).

The structures appear in SMILES notation.

Assay [1] has as its target Macrophage colony-stimulating factor 1 receptor (Homo sapiens) (UniProt P07333). The assay can be described thus: Competitive binding affinity to CSF1R (unknown origin) at 10 uM in presence of ATP relative to control. In short, it runs like this: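 In vitro ATP-site competition binding assay across a diverse panel of 128 kinases, with each compound tested at a single concentration. Kinase binding is expressed relative to control.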

The target of assay [2] is Interferon-induced, double-stranded RNA-activated protein kinase (Homo sapiens, UniProt P19525). Put plainly: Competitive binding affinity to PRKR (unknown origin) at 10 uM in presence of ATP relative to control.
Chain of Interferon-induced, double-stranded RNA-activated protein kinase (P19525 whole entry): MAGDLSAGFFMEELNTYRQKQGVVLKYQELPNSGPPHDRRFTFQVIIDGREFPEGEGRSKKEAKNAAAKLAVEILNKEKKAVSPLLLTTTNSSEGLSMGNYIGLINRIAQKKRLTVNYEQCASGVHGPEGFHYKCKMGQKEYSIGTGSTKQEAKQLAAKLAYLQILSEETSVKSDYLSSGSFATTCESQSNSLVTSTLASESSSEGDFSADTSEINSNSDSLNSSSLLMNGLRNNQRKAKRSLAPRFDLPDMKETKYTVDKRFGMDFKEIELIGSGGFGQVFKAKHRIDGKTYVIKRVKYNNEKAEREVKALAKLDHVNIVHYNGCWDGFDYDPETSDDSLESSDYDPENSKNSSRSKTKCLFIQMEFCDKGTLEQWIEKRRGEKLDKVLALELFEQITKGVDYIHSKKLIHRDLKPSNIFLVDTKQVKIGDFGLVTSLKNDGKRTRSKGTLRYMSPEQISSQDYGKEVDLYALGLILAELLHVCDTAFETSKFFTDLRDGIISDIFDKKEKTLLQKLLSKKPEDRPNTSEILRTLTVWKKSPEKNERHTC
Assay [3] deals with T1, Receptor-type tyrosine-protein kinase FLT3 (Homo sapiens), P36888 [D835H].
T1 sequence (whole entry): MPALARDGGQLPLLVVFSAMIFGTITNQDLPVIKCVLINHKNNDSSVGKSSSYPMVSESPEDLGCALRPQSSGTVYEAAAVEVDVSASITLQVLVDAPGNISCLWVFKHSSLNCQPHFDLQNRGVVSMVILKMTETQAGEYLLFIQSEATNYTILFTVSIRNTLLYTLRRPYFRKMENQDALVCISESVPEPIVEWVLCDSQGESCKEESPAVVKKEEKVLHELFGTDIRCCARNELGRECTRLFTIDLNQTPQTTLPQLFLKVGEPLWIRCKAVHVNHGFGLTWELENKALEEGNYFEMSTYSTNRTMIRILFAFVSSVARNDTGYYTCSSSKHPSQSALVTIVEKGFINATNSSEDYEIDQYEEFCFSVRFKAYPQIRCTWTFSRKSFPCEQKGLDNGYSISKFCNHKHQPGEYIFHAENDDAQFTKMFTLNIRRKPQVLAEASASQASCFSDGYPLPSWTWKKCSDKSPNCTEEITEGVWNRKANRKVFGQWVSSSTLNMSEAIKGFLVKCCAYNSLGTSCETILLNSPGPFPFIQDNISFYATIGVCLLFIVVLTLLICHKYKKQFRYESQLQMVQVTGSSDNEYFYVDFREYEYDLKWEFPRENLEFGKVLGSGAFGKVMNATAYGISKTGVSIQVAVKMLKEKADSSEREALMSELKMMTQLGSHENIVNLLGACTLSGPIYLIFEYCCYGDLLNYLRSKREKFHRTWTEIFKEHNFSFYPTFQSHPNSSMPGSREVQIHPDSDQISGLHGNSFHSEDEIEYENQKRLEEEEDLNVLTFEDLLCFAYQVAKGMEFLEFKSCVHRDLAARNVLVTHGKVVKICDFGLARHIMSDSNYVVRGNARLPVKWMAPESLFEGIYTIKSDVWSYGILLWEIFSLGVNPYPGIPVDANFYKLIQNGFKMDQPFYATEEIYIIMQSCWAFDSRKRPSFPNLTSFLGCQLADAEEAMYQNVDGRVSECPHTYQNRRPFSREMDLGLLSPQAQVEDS
Put plainly: Competitive binding affinity to FLT3 D835H mutant (unknown origin) at 10 uM in presence of ATP relative to control.

Assay [4] deals with Epidermal growth factor receptor (Homo sapiens), P00533 [L858R]. The assay can be described thus: Competitive binding affinity to EGFR L858R mutant (unknown origin) at 10 uM in presence of ATP relative to control. The essentials: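 In vitro ATP-site competition binding assay, part of profiling against a diverse panel of 128 kinases. Each compound was tested at a single concentration of 10 µM. Kinome selectivity was summarized as S15 selectivity scores.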
Chain of Epidermal growth factor receptor (Homo sapiens), P00533 [L858R] (P00533 whole entry L858R): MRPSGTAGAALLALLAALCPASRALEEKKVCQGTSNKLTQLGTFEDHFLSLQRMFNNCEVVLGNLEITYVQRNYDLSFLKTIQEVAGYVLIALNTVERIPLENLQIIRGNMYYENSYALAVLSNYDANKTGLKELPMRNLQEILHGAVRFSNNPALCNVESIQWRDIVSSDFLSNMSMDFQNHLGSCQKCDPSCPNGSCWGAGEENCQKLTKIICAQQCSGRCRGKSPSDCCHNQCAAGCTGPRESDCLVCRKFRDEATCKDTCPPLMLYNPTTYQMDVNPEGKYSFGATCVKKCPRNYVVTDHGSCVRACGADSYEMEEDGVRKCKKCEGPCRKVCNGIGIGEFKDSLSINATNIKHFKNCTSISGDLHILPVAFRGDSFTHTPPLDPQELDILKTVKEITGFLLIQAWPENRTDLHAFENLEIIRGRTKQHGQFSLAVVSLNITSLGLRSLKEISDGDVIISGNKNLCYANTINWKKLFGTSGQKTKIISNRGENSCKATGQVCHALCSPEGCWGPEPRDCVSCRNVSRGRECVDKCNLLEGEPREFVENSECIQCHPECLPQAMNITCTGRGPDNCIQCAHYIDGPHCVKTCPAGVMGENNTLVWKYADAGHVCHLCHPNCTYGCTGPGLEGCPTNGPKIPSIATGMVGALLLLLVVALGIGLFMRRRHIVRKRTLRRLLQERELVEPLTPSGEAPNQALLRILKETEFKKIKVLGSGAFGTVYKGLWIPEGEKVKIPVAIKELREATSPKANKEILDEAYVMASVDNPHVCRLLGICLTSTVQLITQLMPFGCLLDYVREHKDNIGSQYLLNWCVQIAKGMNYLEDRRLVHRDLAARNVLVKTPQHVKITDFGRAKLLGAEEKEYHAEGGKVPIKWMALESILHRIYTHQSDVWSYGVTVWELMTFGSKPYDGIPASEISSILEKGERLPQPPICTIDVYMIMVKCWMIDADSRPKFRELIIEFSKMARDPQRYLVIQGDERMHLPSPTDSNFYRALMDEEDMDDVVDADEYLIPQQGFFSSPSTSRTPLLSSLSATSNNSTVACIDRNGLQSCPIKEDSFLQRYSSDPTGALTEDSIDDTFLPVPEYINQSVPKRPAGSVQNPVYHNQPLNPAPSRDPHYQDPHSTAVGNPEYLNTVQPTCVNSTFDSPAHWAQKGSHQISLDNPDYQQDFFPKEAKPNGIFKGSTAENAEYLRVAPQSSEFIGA

Assay [5] has as its target T2, Phosphatidylinositol 5-phosphate 4-kinase type-2 beta (Homo sapiens) (UniProt P78356).
T2 sequence (whole entry): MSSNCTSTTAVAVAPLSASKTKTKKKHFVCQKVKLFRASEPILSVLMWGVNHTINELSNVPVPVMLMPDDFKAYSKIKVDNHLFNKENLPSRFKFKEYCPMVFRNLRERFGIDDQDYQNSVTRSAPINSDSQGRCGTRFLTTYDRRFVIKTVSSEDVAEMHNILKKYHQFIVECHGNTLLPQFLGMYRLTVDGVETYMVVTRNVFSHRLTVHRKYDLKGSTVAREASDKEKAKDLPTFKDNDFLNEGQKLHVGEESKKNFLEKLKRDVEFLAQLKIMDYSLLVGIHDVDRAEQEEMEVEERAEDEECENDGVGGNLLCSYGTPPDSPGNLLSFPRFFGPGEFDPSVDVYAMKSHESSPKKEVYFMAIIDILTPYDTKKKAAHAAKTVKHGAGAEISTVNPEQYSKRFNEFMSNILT
Put plainly: Competitive binding affinity to PIP5K2B (unknown origin) at 10 uM in presence of ATP relative to control.

Assay [6] has as its target T3, Discoidin domain-containing receptor 2 (Homo sapiens) (UniProt Q16832).
T3 sequence (whole entry): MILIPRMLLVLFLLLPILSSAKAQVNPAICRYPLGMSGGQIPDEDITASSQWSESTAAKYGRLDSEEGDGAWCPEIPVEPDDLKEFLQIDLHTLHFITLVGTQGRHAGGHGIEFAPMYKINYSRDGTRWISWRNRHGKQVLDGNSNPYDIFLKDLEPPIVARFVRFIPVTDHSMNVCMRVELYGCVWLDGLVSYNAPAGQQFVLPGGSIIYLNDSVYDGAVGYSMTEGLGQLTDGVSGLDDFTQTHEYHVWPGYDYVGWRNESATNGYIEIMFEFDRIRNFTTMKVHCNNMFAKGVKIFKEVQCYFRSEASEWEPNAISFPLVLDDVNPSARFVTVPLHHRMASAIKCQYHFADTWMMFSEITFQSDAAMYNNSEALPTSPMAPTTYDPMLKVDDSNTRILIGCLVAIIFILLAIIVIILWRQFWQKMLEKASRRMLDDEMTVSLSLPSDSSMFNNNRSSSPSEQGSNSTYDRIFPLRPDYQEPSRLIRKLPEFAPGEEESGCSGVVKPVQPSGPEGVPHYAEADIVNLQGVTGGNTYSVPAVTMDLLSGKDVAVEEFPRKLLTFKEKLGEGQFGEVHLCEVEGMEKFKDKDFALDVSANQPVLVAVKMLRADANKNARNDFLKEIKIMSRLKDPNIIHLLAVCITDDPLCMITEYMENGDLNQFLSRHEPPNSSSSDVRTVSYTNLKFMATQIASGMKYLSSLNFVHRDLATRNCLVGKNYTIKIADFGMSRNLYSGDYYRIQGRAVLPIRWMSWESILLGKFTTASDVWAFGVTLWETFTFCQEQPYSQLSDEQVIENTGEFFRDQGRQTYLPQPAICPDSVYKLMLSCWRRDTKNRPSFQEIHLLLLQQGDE
The assay can be described thus: Competitive binding affinity to DDR2 (unknown origin) at 10 uM in presence of ATP relative to control.

Chain of Macrophage colony-stimulating factor 1 receptor (Homo sapiens) (P07333 whole entry): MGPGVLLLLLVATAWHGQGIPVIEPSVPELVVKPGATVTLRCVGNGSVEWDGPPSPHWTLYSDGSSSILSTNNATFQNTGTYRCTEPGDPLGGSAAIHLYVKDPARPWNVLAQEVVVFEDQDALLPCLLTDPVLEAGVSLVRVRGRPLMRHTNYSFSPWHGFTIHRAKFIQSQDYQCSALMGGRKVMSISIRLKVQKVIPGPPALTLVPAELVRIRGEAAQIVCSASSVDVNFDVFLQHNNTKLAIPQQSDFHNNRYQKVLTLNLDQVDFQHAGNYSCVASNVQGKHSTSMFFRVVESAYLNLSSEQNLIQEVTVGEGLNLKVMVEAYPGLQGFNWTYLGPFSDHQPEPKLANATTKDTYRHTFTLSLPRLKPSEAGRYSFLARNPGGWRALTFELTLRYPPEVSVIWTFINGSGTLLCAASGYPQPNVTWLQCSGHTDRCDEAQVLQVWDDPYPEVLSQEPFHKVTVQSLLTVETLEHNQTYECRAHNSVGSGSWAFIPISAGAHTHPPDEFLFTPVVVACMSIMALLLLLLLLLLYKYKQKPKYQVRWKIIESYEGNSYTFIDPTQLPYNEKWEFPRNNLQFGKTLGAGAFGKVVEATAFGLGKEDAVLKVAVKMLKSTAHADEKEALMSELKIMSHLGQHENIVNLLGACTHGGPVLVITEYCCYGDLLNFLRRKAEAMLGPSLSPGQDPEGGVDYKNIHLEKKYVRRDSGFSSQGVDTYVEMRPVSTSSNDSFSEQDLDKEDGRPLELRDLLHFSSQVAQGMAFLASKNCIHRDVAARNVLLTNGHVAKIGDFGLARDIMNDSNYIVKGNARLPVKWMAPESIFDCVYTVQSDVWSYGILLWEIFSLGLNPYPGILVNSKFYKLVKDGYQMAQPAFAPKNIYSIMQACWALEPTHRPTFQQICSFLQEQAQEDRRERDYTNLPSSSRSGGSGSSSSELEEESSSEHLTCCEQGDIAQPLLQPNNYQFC

For orientation: inhibition means the relative decrease from the control value, in per cent. As to `O[C@H]1CC[C@H](Nc2nccc(-n3ccc4ccccc43)n2)CC1`, the inhibition in assay [1] was < 50%; in assay [2] it was 95%; in assay [3], < 50%; in assay [4], < 50%; in assay [5] it was < 50%; in assay [6], < 50%.
Take `O[C@H]1CC[C@H](Nc2nccc(-n3nnc4ccccc43)n2)CC1`: the inhibition in assay [1] is < 50%; in assay [2], 100%; in assay [3], 99%; in assay [4], < 50%; in assay [5] it was 74%; in assay [6], < 50%.
With `O[C@H]1CC[C@H](Nc2nccc(-n3ncc4ccccc43)n2)CC1`, the inhibition in assay [1] was 74%; in assay [2], 100%; in assay [3], 100%; in assay [4], < 50%; in assay [5], 92%; in assay [6], < 50%.
In the case of `O[C@H]1CC[C@H](Nc2nccc(-c3n[nH]c4ccccc34)n2)CC1`, the inhibition in assay [1] was 97%; in assay [3], 100%; in assay [4], < 50%.
